Test [1] concerns the target T1, Serine/threonine-protein kinase Sgk1 (Homo sapiens) (UniProt O00141).
T1 sequence (whole entry): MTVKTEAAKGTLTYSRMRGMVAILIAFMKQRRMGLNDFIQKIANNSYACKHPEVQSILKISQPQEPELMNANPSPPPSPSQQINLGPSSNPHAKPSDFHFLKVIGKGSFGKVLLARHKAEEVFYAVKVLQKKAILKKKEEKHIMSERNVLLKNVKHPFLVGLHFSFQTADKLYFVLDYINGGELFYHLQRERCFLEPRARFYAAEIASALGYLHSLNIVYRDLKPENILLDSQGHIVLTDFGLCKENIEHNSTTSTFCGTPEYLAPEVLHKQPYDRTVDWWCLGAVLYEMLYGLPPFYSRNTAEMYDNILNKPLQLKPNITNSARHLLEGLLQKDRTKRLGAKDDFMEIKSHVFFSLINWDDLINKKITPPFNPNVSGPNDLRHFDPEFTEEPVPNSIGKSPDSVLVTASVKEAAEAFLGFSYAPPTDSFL
Put plainly: Inhibition of human recombinant SGK1 at 40 nM in presence of ATP by radiometric assay relative to control.

The target in test [2] is T2, Beta-adrenergic receptor kinase 1 (Homo sapiens) (UniProt P25098).
T2 sequence (whole entry): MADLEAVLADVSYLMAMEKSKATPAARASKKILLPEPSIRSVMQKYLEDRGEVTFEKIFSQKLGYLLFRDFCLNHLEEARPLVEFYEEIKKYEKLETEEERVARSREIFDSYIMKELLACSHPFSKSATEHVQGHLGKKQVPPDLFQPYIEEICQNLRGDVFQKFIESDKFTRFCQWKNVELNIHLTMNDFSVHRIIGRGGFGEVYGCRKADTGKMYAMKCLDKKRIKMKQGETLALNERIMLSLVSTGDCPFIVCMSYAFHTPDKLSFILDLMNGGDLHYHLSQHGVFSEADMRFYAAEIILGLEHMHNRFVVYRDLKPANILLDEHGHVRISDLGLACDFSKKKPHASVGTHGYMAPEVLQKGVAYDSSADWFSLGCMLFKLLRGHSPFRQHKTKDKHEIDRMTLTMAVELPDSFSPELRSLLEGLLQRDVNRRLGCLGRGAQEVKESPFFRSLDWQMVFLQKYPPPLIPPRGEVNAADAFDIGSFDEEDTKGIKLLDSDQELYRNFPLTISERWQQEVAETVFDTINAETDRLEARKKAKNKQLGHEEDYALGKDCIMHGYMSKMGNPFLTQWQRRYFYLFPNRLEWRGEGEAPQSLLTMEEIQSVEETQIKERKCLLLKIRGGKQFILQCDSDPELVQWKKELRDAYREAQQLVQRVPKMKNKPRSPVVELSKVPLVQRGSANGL
Put plainly: Inhibition of human recombinant BARK1 at 500 nM in presence of ATP by radiometric assay relative to control. Put shortly: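 Part of a radiometric in vitro activity panel of 327 recombinant human kinases. Each kinase was tested in duplicate at one inhibitor concentration. Activity remaining was expressed as a percentage of the vehicle control, and percent inhibition was taken as 100 minus that value.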

The target in test [3] is Serine/threonine-protein kinase Nek6 (Homo sapiens) (UniProt Q9HC98). Put plainly: Inhibition of human recombinant NEK6 at 500 nM related to control ULK1.
Chain of Serine/threonine-protein kinase Nek6 (Homo sapiens) (Q9HC98 whole entry): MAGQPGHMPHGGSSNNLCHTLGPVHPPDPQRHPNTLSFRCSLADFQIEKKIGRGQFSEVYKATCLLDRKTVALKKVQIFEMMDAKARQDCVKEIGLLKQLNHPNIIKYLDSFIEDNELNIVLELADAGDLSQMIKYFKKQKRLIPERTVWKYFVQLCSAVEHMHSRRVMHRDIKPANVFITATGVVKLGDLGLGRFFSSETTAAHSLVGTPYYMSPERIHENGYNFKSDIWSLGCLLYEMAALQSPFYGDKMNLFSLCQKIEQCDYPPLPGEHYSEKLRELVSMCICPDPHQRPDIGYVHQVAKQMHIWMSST
Test [4] has as its target T3, Tyrosine-protein kinase TXK (Homo sapiens) (UniProt P42681).
T3 sequence (whole entry): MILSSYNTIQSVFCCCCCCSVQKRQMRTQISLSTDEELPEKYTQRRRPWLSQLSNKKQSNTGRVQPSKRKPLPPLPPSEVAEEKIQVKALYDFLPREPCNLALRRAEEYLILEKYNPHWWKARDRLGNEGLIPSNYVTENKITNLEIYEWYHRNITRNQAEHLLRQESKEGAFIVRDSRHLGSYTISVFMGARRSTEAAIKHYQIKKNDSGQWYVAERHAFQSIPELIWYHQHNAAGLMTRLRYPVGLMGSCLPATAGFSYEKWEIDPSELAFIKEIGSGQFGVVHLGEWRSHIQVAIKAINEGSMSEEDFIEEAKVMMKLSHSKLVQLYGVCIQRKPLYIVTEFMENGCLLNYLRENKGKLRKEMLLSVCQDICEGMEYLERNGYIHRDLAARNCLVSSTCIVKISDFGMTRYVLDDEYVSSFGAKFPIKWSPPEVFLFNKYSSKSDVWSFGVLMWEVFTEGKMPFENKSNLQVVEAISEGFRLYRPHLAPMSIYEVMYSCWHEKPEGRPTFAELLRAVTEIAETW
Put plainly: Inhibition of human recombinant TXK at 500 nM in presence of ATP by radiometric assay relative to control.

The target in test [5] is Serine/threonine-protein kinase WNK2 (Homo sapiens) (UniProt Q9Y3S1). Put plainly: Inhibition of human recombinant Wnk2 at 15 nM in presence of ATP by radiometric assay relative to control.
Chain of Serine/threonine-protein kinase WNK2 (Homo sapiens) (Q9Y3S1 whole entry): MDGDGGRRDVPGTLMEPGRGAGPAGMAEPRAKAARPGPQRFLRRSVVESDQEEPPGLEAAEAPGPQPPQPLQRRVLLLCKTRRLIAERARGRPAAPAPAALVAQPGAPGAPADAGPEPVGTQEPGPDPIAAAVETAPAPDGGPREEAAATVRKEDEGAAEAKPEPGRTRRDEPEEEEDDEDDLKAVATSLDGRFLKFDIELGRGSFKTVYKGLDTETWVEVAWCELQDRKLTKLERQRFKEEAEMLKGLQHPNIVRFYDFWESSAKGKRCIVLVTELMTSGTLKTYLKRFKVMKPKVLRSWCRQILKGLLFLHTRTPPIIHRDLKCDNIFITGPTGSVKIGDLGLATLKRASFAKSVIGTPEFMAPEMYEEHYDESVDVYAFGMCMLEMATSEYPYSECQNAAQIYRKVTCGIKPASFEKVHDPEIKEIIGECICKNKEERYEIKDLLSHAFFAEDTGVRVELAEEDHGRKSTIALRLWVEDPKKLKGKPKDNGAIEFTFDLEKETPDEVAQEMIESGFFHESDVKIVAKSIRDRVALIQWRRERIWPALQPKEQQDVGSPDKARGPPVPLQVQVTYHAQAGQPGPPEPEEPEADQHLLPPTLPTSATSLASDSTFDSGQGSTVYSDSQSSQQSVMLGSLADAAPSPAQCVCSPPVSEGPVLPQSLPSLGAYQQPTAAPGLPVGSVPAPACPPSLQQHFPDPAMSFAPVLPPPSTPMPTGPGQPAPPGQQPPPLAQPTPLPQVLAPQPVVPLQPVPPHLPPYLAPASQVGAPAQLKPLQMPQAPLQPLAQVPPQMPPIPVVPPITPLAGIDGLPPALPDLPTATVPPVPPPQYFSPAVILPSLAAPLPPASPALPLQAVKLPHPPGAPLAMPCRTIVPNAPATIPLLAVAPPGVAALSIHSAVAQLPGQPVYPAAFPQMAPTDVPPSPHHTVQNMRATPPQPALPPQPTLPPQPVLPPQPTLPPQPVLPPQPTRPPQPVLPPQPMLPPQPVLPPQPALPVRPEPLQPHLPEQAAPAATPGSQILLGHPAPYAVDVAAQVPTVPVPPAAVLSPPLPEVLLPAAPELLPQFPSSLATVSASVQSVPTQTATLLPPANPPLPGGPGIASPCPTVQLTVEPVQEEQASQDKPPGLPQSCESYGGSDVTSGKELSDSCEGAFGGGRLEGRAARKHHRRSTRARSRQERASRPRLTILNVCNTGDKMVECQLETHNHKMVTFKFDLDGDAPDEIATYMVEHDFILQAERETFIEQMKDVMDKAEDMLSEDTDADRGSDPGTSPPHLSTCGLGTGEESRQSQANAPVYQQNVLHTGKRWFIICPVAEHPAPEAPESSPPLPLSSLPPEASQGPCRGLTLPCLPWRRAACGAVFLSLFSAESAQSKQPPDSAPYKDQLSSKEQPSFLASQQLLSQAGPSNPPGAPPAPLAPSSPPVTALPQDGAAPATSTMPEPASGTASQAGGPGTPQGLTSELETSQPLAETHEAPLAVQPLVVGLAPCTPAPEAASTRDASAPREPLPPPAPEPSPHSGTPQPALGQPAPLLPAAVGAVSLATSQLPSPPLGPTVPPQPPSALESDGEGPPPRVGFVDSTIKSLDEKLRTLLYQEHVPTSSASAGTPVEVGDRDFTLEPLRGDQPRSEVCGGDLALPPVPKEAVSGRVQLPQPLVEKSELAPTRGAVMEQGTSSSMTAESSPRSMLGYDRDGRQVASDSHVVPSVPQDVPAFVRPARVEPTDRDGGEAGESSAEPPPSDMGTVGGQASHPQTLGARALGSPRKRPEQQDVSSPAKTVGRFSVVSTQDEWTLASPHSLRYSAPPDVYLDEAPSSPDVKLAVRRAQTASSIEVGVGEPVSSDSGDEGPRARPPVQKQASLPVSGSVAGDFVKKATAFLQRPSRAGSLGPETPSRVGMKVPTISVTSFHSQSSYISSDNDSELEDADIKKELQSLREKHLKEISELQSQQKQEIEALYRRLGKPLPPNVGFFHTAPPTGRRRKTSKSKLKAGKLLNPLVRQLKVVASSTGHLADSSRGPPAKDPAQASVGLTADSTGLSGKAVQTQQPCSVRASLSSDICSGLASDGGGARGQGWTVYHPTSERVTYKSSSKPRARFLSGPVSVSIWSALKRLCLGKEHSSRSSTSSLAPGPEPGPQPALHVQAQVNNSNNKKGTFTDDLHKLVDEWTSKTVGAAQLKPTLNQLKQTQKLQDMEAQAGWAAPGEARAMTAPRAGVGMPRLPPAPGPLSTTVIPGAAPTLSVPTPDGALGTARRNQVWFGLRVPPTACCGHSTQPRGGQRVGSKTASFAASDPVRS
The target of test [6] is Cyclin-dependent kinase 1 (Homo sapiens) (UniProt P06493). Put plainly: Inhibition of human recombinant CDC2 at 15 nM related to control ULK1.
Chain of Cyclin-dependent kinase 1 (Homo sapiens) (P06493 whole entry, looked up): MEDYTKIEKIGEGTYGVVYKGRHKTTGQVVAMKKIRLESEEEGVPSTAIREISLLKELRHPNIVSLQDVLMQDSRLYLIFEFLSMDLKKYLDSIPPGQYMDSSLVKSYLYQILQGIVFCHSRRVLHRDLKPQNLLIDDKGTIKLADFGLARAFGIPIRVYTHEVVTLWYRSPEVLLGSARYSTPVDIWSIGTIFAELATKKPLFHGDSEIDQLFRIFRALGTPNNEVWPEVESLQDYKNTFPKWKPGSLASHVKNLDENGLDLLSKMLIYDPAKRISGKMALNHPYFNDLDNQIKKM
Test [7] addresses Tyrosine-protein kinase FRK (Homo sapiens) (UniProt P42685). The test is described as follows: Inhibition of human recombinant FRK at 15 nM related to control ULK1.
The target in test [8] is Receptor-type tyrosine-protein kinase FLT3 (Homo sapiens) (UniProt P36888). The test is described as follows: Inhibition of human recombinant FLT3 at 15 nM in presence of ATP by radiometric assay relative to control.
Chain of Receptor-type tyrosine-protein kinase FLT3 (Homo sapiens) (P36888 whole entry): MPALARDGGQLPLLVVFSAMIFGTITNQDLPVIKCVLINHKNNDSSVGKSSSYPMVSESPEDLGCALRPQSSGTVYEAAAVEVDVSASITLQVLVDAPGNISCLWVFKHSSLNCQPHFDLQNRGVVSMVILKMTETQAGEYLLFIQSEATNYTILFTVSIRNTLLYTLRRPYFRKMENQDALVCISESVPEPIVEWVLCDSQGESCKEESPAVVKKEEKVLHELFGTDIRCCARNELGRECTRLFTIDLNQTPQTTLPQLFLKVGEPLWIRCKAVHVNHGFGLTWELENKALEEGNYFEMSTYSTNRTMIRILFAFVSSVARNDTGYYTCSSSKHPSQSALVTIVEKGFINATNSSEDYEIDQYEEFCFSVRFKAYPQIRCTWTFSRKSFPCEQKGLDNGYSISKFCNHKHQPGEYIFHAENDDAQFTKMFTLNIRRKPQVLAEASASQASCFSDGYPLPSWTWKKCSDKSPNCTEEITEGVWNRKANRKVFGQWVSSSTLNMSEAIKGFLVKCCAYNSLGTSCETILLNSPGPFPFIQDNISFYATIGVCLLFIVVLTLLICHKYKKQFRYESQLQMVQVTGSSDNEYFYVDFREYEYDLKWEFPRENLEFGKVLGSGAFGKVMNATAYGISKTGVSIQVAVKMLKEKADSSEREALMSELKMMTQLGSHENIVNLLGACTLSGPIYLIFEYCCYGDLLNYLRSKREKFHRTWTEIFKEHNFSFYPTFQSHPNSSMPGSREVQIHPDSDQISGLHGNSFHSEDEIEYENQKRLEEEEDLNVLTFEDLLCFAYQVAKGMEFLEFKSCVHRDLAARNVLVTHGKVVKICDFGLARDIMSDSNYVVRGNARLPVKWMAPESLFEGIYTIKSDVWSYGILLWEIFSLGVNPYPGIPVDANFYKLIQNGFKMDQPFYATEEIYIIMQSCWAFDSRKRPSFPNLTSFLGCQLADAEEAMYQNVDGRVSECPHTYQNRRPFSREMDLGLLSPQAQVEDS
In test [9] the target is T4, Testis-specific serine/threonine-protein kinase 4 (Homo sapiens) (UniProt Q6SA08).
T4 sequence (whole entry): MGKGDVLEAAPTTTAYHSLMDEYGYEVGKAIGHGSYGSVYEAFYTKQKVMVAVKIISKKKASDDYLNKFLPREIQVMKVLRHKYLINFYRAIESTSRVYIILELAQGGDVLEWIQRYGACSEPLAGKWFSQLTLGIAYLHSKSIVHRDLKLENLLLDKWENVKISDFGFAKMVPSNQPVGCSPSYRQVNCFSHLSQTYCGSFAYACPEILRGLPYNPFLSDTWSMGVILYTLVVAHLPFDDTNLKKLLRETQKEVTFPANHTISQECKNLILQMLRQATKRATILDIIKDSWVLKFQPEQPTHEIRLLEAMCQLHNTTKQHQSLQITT
Put plainly: Inhibition of human recombinant TSSK4 at 15 nM in presence of ATP by radiometric assay relative to control.

The target in test [10] is Cyclin-dependent kinase 7 (Homo sapiens) (UniProt P50613). The test is described as follows: Inhibition of human recombinant CDK7 at 15 nM related to control ULK1.
Chain of Cyclin-dependent kinase 7 (Homo sapiens) (P50613 whole entry): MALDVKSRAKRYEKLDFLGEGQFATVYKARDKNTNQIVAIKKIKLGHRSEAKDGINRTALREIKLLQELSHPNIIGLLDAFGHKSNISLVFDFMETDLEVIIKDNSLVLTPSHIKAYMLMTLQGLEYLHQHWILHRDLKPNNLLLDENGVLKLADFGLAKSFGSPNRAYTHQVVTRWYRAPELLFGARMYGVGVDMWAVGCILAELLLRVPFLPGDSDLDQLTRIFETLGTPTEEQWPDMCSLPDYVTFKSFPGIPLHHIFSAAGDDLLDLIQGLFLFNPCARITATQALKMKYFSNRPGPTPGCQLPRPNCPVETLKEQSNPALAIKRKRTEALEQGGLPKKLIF

Chain of Tyrosine-protein kinase FRK (Homo sapiens) (P42685 whole entry): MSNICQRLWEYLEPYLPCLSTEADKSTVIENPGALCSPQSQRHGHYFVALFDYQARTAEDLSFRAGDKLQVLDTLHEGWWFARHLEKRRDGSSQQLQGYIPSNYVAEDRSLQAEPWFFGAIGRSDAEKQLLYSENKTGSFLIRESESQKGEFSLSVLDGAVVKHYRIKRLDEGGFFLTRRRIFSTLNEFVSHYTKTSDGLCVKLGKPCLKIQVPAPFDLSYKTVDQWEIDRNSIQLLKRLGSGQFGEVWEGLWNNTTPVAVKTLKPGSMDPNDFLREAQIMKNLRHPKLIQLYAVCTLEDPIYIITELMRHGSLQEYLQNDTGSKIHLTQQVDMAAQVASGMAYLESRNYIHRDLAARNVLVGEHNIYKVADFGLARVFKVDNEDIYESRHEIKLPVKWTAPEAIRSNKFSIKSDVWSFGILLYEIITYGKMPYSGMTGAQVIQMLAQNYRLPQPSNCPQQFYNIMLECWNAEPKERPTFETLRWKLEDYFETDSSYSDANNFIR

The inhibition is the percentage by which the read-out fell short of the control. Take `O=C(N[C@@H](C1CC1)C(F)(F)F)c1cc(-c2cnn3cc(-c4ccc(F)cc4)cnc23)cs1`: the inhibition in [1] was 7%.
Regarding `CNC(=O)c1ccccc1Oc1nc(Nc2cc(OC)c(OC)c(OC)c2)ncc1Br`, the figures for the inhibition in test [2] and in test [4] were 8% and 17%, respectively. The fold change (FC) in test [3] is 0.
Consider `CC(C)[C@H](NC(=O)c1cc(-c2cnn3cc(-c4ccc(OCCN5CCCCC5)cc4)cnc23)cs1)C(F)(F)F`, for which the figures for the inhibition in test [5], in [8] and in test [9] were 2%, 68% and 0%, respectively. Further, the fold change (FC) in test [6] was 0.27; in [7] it was 0.15; in test [10] it was 0.18.

These data come from ChEMBL document CHEMBL5653631, “A Potent and Selective ULK1 Inhibitor Suppresses Autophagy and Sensitizes Cancer Cells to Nutrient Stress” (iScience, 2018).
